The target in experiment [1] is T1, Neuronal acetylcholine receptor; alpha4/beta2 (Rattus norvegicus, UniProt P09483+P12390). Description: Displacement of [3H]epibatidine from rat alpha4beta2 nAChR transfected in HEK293 cell membrane. Format: cell membranes. Put shortly:
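Rat α4β2, α4β4 or α3β4 subtypes; competition binding against [3H]epibatidine; Ki values; means of 3–5 independent experiments, each run in duplicate.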
(In a radioligand displacement assay an active substance lowers the binding of a labelled ligand.)

The target of experiment [2] is Neuronal acetylcholine receptor; alpha4/beta4 (Rattus norvegicus, UniProt P09483+P12392). Description: Displacement of [3H]epibatidine from rat alpha4beta4 nAChR transfected in HEK293 cell membrane. Format: cell membranes.
The target of experiment [3] is Neuronal acetylcholine receptor; alpha3/beta4 (Rattus norvegicus, UniProt P04757+P12392). Description: Displacement of [3H]epibatidine from rat alpha3beta4 nAChR transfected in HEK293 cell membrane. Type of experiment: cell membranes.
The target in experiment [4] is Neuronal acetylcholine receptor subunit alpha-7 (Rattus norvegicus, UniProt Q05941). Kind of experiment: Displacement of [3H]MLA from rat alpha7 nAChR transfected in tsA201 cell membrane. Format: cell membranes.
The target of experiment [5] is T1, Neuronal acetylcholine receptor; alpha4/beta2. Description: Antagonist activity at rat alpha4beta2 nAChR expressed in HEK293T cells by FLIPR assay. Type of experiment: cell-based, HEK-293T. Put shortly: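 Fluorescence-based FLIPR membrane potential read-out of receptor function; antagonist mode gives an IC50.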
Experiment [6] has as its target Neuronal acetylcholine receptor; alpha3/beta4 (Rattus norvegicus) (UniProt P04757+P12392). Kind of experiment: Agonist activity at rat alpha3beta4 nAChR expressed in HEK293T cells by FLIPR assay. Format: cell-based. The following applies: HEK-293T.
Experiment [7] concerns the target T2, Neuronal acetylcholine receptor; alpha4/beta2 (Rattus norvegicus) (UniProt P09483+P12390). Description: Inhibition of rat alpha4beta2 nAChR expressed in Xenopus laevis oocytes assessed as baseline current at 100 uM by two electrode-electrophysiology method. Format: cell-based. The method in brief:
(§1)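 α4β2-expressing oocytes: compound at 100 μM applied alone to monitor baseline current, then coapplied with 30 μM ACh to assess the ACh-evoked current.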

The target in experiment [8] is T1, Neuronal acetylcholine receptor; alpha4/beta2. Description: Inhibition of rat (alpha4)2(beta2)3 nAChR expressed in Xenopus laevis oocytes assessed as inhibition of 100 uM ACh-induced current by two electrode-electrophysiology method. Format: cell-based. The method in brief:
(§2)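 Xenopus oocytes injected with α4 and β2 mRNA at ratio 10:1 for (α4)3(β2)2 or 1:10 for (α4)2(β2)3. Peak currents evoked by fixed ACh (1 mM for 10:1, 100 μM for 1:10) are measured with increasing compound concentrations. Concentration–inhibition curves give IC50, with Ki also reported.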

Experiment [9] shares this target. Description: Inhibition of rat (alpha4)3(beta2)2 nAChR expressed in Xenopus laevis oocytes assessed as inhibition of 1 mM ACh-induced current by two electrode-electrophysiology method. Type of experiment: cell-based. The method in brief: as §2
Experiment [10] deals with T2, Neuronal acetylcholine receptor; alpha4/beta2 (Rattus norvegicus). Kind of experiment: Inhibition of rat alpha4beta2 nAChR expressed in Xenopus laevis oocytes assessed as inhibition of 30 uM ACh-induced current at 100 uM by two electrode-electrophysiology method. Type of experiment: cell-based. The method in brief:
as §1

The test system of the next experiment is Mus musculus. Kind of experiment: Antidepressant activity in mouse assessed as total swim distance at 1 to 10 mg/kg, sc by forced swimming test. Format: functional, organism-based. Put shortly: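 Mouse forced swim test; subcutaneous doses of 1, 3 and 10 mg/kg; swimming scored.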

Activity calls are given as the source filed them. The calls are words filed in the database; no cut-off is given here.

Chain of Neuronal acetylcholine receptor subunit alpha-7 (Q05941 whole entry): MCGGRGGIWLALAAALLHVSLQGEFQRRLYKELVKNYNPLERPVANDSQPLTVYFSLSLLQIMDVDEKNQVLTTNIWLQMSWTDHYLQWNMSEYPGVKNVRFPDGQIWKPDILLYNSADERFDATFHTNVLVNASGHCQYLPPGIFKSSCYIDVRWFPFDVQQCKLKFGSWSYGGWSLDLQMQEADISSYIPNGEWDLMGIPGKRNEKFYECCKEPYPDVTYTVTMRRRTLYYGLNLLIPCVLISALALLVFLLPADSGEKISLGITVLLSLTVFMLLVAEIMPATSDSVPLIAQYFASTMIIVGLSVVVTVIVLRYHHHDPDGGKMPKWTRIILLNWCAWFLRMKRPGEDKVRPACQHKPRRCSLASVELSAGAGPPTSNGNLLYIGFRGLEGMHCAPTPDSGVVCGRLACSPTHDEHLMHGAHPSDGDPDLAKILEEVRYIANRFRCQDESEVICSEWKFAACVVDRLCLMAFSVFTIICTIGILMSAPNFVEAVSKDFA
Chain of Neuronal acetylcholine receptor; alpha3/beta4 (P04757 whole entry): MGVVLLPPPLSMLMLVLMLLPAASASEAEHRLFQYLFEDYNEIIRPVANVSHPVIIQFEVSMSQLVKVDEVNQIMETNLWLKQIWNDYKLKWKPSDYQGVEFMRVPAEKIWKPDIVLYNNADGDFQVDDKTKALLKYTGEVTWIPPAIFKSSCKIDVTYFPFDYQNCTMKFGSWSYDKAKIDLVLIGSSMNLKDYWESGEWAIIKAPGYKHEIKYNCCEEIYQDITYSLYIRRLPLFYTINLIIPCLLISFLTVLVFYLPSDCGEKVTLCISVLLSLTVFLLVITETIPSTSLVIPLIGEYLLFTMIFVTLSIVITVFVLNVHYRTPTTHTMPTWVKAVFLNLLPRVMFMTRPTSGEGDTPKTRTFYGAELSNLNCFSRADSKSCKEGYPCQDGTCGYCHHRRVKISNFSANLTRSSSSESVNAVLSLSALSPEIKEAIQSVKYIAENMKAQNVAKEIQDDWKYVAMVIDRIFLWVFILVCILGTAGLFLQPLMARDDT
Chain of Neuronal acetylcholine receptor; alpha3/beta4 (P12392 whole entry): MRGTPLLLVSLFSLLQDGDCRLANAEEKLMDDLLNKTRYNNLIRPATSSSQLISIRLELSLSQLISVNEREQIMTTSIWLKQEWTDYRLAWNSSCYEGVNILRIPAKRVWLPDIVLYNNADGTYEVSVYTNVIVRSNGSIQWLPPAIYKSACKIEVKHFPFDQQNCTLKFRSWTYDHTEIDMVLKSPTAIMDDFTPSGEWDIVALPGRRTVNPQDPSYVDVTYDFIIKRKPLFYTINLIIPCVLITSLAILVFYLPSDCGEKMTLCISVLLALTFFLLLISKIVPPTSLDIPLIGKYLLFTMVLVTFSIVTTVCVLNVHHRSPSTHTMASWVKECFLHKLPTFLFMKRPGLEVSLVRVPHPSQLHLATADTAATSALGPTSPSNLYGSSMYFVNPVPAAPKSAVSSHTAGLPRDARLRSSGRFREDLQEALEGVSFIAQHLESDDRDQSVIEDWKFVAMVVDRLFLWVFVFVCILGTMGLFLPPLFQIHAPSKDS
T1 sequence (P09483 whole entry): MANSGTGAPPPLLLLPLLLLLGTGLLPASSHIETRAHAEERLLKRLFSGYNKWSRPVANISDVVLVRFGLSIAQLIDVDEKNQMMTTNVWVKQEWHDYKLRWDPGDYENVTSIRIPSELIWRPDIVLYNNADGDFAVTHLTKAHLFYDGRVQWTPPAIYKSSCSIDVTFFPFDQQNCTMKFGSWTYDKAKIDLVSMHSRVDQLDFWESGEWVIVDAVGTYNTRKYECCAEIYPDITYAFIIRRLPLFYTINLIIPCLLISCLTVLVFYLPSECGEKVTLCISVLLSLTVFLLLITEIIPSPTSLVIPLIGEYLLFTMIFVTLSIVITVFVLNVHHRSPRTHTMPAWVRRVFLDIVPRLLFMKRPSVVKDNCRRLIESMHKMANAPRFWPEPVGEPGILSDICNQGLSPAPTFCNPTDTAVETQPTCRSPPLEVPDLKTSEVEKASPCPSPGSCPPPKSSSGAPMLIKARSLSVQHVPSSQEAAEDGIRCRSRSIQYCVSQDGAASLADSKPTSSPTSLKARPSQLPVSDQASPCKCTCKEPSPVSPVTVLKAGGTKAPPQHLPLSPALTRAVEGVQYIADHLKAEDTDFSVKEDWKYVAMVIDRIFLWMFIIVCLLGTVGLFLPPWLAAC
T1 sequence (P12390 whole entry): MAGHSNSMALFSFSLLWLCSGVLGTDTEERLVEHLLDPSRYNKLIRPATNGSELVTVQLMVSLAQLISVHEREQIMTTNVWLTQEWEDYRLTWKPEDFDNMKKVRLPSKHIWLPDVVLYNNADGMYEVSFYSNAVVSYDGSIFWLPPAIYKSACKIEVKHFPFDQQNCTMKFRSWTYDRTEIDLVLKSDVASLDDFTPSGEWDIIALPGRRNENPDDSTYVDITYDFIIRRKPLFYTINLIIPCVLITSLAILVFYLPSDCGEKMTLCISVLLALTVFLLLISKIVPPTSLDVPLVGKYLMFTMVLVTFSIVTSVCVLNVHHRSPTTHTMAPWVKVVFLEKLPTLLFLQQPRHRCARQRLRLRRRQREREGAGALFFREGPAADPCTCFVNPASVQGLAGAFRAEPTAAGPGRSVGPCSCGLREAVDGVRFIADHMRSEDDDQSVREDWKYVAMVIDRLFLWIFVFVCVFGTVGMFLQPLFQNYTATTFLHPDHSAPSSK
Chain of Neuronal acetylcholine receptor; alpha4/beta4 (P09483 whole entry): as the sequence (P09483 whole entry) above
Chain of Neuronal acetylcholine receptor; alpha4/beta4 (P12392 whole entry): as the sequence (P12392 whole entry) above

As for `c1cc2c(cn1)CCN1CCCC21` (racemic), the values for the Ki in experiment [1], in experiment [2] and in [3] were 13 µM, 100 µM and 100 µM, respectively.

Regarding `c1cc2c(cn1)[C@@H]1CCCN1CC2`, the Ki was 3.4 µM in experiment [1], 100 µM in [2], 100 µM in experiment [3] and above 300 µM in [4].

With `c1cc2c(cn1)C1CCCN1CC2` (racemic), the Ki in experiment [1] was determined as 0.071 µM; in [2] it was 7.2 µM; in [3] it was 100 µM; in [4] it was 500 µM. Also, inhibition in experiment [5] was half-maximal at 0.12 µM (IC50). Moreover, the result in [6] was inactive.

With `c1cc2c(cn1)[C@H]1CCCN1CC2`, the Ki in [2] amounted to 3.7 µM; in experiment [8] it was 0.34 µM; in experiment [3], 50 µM; in experiment [9], 15 µM; in experiment [4], 300 µM. Further, the inhibition result in experiment [7] is “inactive”. Moreover, the IC50 in [8] is 87 µM; in [9], 135 µM. For the same compound, in experiment [10], the inhibition result is “Active”. Further, the result in the experiment with Mus musculus was inactive.

As usually defined, the Ki is the equilibrium dissociation constant of an inhibitor or competing ligand from its target. What is called IC50 is the concentration needed to halve the response being measured.

Values taken from ChEMBL document CHEMBL3576860 (ACS Med Chem Lett, 2015).
